Legend:
Hv1 WT [1] = target: T1, Hv1 WT (Homo sapiens, UniProt Q96D96); assay type: cell-based; details: for inhibition kinetics: fast and slow components: RDT = 0.2
T1 sequence (Q96D96 1-273): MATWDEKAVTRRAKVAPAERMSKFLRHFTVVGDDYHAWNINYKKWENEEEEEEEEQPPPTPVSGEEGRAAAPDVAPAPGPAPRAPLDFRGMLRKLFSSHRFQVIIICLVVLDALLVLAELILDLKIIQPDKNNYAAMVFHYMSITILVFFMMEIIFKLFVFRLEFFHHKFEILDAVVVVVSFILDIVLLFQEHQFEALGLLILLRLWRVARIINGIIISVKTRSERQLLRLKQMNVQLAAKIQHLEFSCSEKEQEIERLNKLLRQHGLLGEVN
Procedure, shortened: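 WT channel in inside-out oocyte patches, symmetric pH 6.0, 22 ± 1°C. Holding −40 mV, depolarization to +120 mV; relative depolarization time td/(tr + td) of 0.1, 0.2, 0.3 or 0.5. 50 µM perfused into bath, then washed out. End-pulse current normalized. Decay fitted double-exponentially (τfast, τslow, weights, c∞); recovery fitted single-exponentially. n = 7, 7, 5, 8 per RDT; SEM.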

Hv1 = details: full set of concentration points; ref Zhao et al., 2021; cited from earlier work
Hv1 WT [2] = target: T1, Hv1 WT; assay: Inside-out patch, pulsed application of inhibitor to the closed channel; assay type: cell-based; details: 100 µM pulses, membrane held at 0 mV or −80 mV
Procedure, shortened: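 WT channel, inside-out oocyte patches, pH 6.0. Test compound (100 µM) applied in 3 s pulses while the membrane was held closed at −40 mV, or at 0 mV or −80 mV. Current read after each pulse with a step to +120 mV. Control pulses of a reference Hv1 inhibitor given first to confirm complete washout between depolarizations.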

Hv1 WT [3] = target: T1, Hv1 WT; details: 200 µM; ref Hong et al. (2013); cited from earlier work

In the case of Cc1[nH]c(N)nc1CNC(=O)c1cc(F)cc(F)c1 [HIFNH, N-[(2-amino-5-methyl-1H-imidazol-4-yl)methyl]-3,5-difluorobenzamide], the “inhibition kinetics: fast and slow components” value (shortened to “inhibition kinetics”) (Hv1 WT [1]; 50 μM) was “with fast and slow components”.
For Cc1[nH]c(N)nc1CCC(=O)c1ccccc1 [HIFNF, 3-(2-amino-5-methyl-1H-imidazol-4-yl)-1-phenyl-propan-1-one], the “inhibition kinetics” value (Hv1 WT [1]; 50 μM) was “with fast and slow components”.
In the case of Cc1[nH]c(N)nc1/C=C/C(=O)c1cc(F)cc(F)c1 [HIFEN, (2E)-3-(2-amino-5-methyl-1H-imidazol-4-yl)-1-(3,5-difluorophenyl)prop-2-en-1-one], the “inhibition kinetics” value (Hv1 WT [1]; 50 μM) is given as “with fast and slow components” and the Hill coefficient (Hv1) is given as 1.50 ± 0.11.
For N=C(N)Nc1nc2ccccc2[nH]1 [2GBI, 2-guanidinobenzimidazole, reference compound], the “inhibition when transiently perfused on closed channel” value (Hv1 WT [2]) was “failed to produce any inhibition”, the “return of current to original level upon washout” value (Hv1 WT [1]; after 50 μM, washout) was “a few seconds” and the inhibition at 50 µM (Hv1 WT [1]; read-out: stable inhibited current level (of the original current)) was ~50%. For the same molecule, the G-V shift (Hv1 WT [3]) was “lack of G-V shift”.
In the case of Nc1nc2ccccc2[nH]1 [ABI, 2-aminobenzimidazole, reference compound], the “extent and kinetics of proton current inhibition compared with 2GBI” value (Hv1 WT [1]; 50 μM, same conditions as 2GBI) was “inhibited the proton current to a smaller extent but with similar kinetics”.
For Cc1[nH]c(N)nc1CCC(O)c1cc(F)cc(F)c1 (stereo not shown) [HIFOH, 3-(2-amino-5-methyl-1H-imidazol-4-yl)-1-(3,5-difluorophenyl)propan-1-ol], the “inhibition kinetics” value (Hv1 WT [1]; 50 μM) was “did not have a significant slow component”.

From article PMC8263925 (The Journal of General Physiology, 2021)
